Experimental data taken from ChEMBL document CHEMBL1157639, “Identification of inhibitors of drug-resistant Candida albicans strains from a library of bicyclic peptidomimetic compounds” (2010).

How the values were obtained:
Candida albicans [1] = assay: Antifungal activity against pharmacoresistant Candida albicans AIDS68 infected in Wistar rat estrogen-dependent fungal vaginitis model assessed as fungal burden at 10 ug administered intravaginally 48 hrs after fungal infection measured on day 7 after infection; format: functional, Vagina
Procedure, shortened: (§1)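 Oophorectomized female Wistar rats (80-100 g) got 0.5 mg estradiol benzoate s.c. Six days later they were inoculated intravaginally with >10⁷ YPD-grown yeast cells (28 °C, washed, hemocytometer-counted) in 0.1 mL saline. Treatment was given intravaginally at 1, 24 and 48 h post-challenge. Burden was counted by culturing 100 μL vaginal fluid on Sabouraud-chloramphenicol (50 μg/mL) agar, as CFU/mL ×1000, through day 28.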

Candida albicans [2] = assay: Antifungal activity against pharmacoresistant Candida albicans AIDS68 infected in Wistar rat estrogen-dependent fungal vaginitis model assessed as fungal burden at 10 ug administered intravaginally 48 hrs after fungal infection measured on day 5 after infection; format: functional, Vagina; procedure, shortened: as §1
Candida albicans [3] = assay: Antifungal activity against pharmacoresistant Candida albicans AIDS68 infected in Wistar rat estrogen-dependent fungal vaginitis model assessed as fungal burden at 10 ug administered intravaginally 24 hrs after fungal infection measured on day 2 after infection; format: functional, Vagina; procedure, shortened: as §1
Candida albicans [4] = assay: Antifungal activity against pharmacoresistant Candida albicans AIDS68 infected in Wistar rat estrogen-dependent fungal vaginitis model assessed as fungal burden at 10 ug administered intravaginally 1 hr after fungal infection measured on day 1 after infection; format: functional, Vagina; procedure, shortened: as §1
Candida albicans [5] = assay: Antifungal activity against Candida albicans SA40 infected in Wistar rat estrogen-dependent fungal vaginitis model assessed as fungal burden at 10 ug administered intravaginally 48 hrs after fungal infection measured on day 28 after infection; format: functional, Vagina; procedure, shortened: as §1
Candida albicans [6] = assay: Antifungal activity against Candida albicans SA40 infected in Wistar rat estrogen-dependent fungal vaginitis model assessed as fungal burden at 10 ug administered intravaginally 48 hrs after fungal infection measured on day 21 after infection; format: functional, Vagina; procedure, shortened: as §1
Candida albicans [7] = assay: Antifungal activity against Candida albicans SA40 infected in Wistar rat estrogen-dependent fungal vaginitis model assessed as fungal burden at 10 ug administered intravaginally 48 hrs after fungal infection measured on day 14 after infection; format: functional, Vagina; procedure, shortened: as §1
Candida albicans [8] = assay: Antifungal activity against Candida albicans SA40 infected in Wistar rat estrogen-dependent fungal vaginitis model assessed as fungal burden at 10 ug administered intravaginally 48 hrs after fungal infection measured on day 7 after infection; format: functional, Vagina; procedure, shortened: as §1
Candida albicans [9] = assay: Antifungal activity against Candida albicans SA40 infected in Wistar rat estrogen-dependent fungal vaginitis model assessed as fungal burden at 10 ug administered intravaginally 48 hrs after fungal infection measured on day 5 after infection; format: functional, Vagina; procedure, shortened: as §1
Candida albicans [10] = assay: Antifungal activity against Candida albicans SA40 infected in Wistar rat estrogen-dependent fungal vaginitis model assessed as fungal burden at 10 ug administered intravaginally 24 hrs after fungal infection measured on day 2 after infection; format: functional, Vagina; procedure, shortened: as §1
Candida albicans [11] = assay: Antifungal activity against Candida albicans SA40 infected in Wistar rat estrogen-dependent fungal vaginitis model assessed as fungal burden at 10 ug administered intravaginally 1 hr after fungal infection measured on day 1 after infection; format: functional, Vagina; procedure, shortened: as §1
Candida albicans [12] = assay: Antifungal activity against Candida albicans SA40 infected in Wistar rat estrogen-dependent fungal vaginitis model assessed as fungal burden at 10 ug administered intravaginally 1 hr after fungal infection measured within 1 day of infection; format: functional, Vagina; procedure, shortened: as §1
Candida albicans [13] = assay: Antifungal activity against pharmacoresistant Candida albicans AIDS68 infected in Wistar rat estrogen-dependent fungal vaginitis model assessed as fungal burden at 10 ug administered intravaginally 48 hrs after fungal infection measured on day 14 after infection; format: functional, Vagina; procedure, shortened: as §1
Candida albicans [14] = assay: Antifungal activity against pharmacoresistant Candida albicans AIDS68 infected in Wistar rat estrogen-dependent fungal vaginitis model assessed as fungal burden at 10 ug administered intravaginally 48 hrs after fungal infection measured on day 21 after infection; format: functional, Vagina; procedure, shortened: as §1
Candida albicans [15] = assay: Antifungal activity against pharmacoresistant Candida albicans AIDS68 infected in Wistar rat estrogen-dependent fungal vaginitis model assessed as fungal burden at 10 uM administered intravaginally 48 hrs after fungal infection measured on day 28 after infection; format: functional, Vagina; procedure, shortened: as §1
Candida albicans [16] = assay: Antifungal activity against pharmacoresistant Candida albicans AIDS68 infected in Wistar rat estrogen-dependent fungal vaginitis model assessed as fungal burden at 10 uM administered intravaginally 48 hrs after fungal infection measured on day 21 after infection; format: functional, Vagina; procedure, shortened: as §1
Candida albicans [17] = assay: Antifungal activity against pharmacoresistant Candida albicans AIDS68 infected in Wistar rat estrogen-dependent fungal vaginitis model assessed as fungal burden at 10 uM administered intravaginally 48 hrs after fungal infection measured on day 14 after infection; format: functional, Vagina; procedure, shortened: as §1
Candida albicans [18] = assay: Antifungal activity against pharmacoresistant Candida albicans AIDS68 infected in Wistar rat estrogen-dependent fungal vaginitis model assessed as fungal burden at 10 uM administered intravaginally 48 hrs after fungal infection measured on day 7 after infection; format: functional, Vagina; procedure, shortened: as §1
Candida albicans [19] = assay: Antifungal activity against pharmacoresistant Candida albicans AIDS68 infected in Wistar rat estrogen-dependent fungal vaginitis model assessed as fungal burden at 10 uM administered intravaginally 48 hrs after fungal infection measured on day 5 after infection; format: functional, Vagina; procedure, shortened: as §1
Candida albicans [20] = assay: Antifungal activity against pharmacoresistant Candida albicans AIDS68 infected in Wistar rat estrogen-dependent fungal vaginitis model assessed as fungal burden at 10 uM administered intravaginally 24 hrs after fungal infection measured on day 2 after infection; format: functional, Vagina; procedure, shortened: as §1
Candida albicans [21] = assay: Antifungal activity against pharmacoresistant Candida albicans AIDS68 infected in Wistar rat estrogen-dependent fungal vaginitis model assessed as fungal burden at 10 uM administered intravaginally 1 hr after fungal infection measured on day 1 after infection; format: functional, Vagina; procedure, shortened: as §1
Candida albicans [22] = assay: Antifungal activity against Candida albicans SA40 infected in Wistar rat estrogen-dependent fungal vaginitis model assessed as fungal burden at 10 uM administered intravaginally 48 hrs after fungal infection measured on day 28 after infection; format: functional, Vagina; procedure, shortened: as §1
Candida albicans [23] = assay: Antifungal activity against Candida albicans SA40 infected in Wistar rat estrogen-dependent fungal vaginitis model assessed as fungal burden at 10 uM administered intravaginally 48 hrs after fungal infection measured on day 21 after infection; format: functional, Vagina
Procedure, shortened: (§2)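 Oophorectomized female Wistar rats (80-100 g), given 0.5 mg estradiol benzoate subcutaneously, were challenged intravaginally six days later with >10⁷ YPD-grown yeast cells in 0.1 mL saline. Compound at 10 μM was instilled intravaginally at 1, 24 and 48 h post-challenge. Vaginal fluid samples (100 μL) were plated on Sabouraud agar with chloramphenicol (50 μg/mL), and burden was expressed as CFU/mL ×1000.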

Candida albicans [24] = assay: Antifungal activity against Candida albicans SA40 infected in Wistar rat estrogen-dependent fungal vaginitis model assessed as fungal burden at 10 uM administered intravaginally 48 hrs after fungal infection measured on day 14 after infection; format: functional, Vagina; procedure, shortened: as §2
Candida albicans [25] = assay: Antifungal activity against Candida albicans SA40 infected in Wistar rat estrogen-dependent fungal vaginitis model assessed as fungal burden at 10 uM administered intravaginally 48 hrs after fungal infection measured on day 7 after infection; format: functional, Vagina; procedure, shortened: as §2
Candida albicans [26] = assay: Antifungal activity against Candida albicans SA40 infected in Wistar rat estrogen-dependent fungal vaginitis model assessed as fungal burden at 10 uM administered intravaginally 48 hrs after fungal infection measured on day 5 after infection; format: functional, Vagina; procedure, shortened: as §2
Candida albicans [27] = assay: Antifungal activity against Candida albicans SA40 infected in Wistar rat estrogen-dependent fungal vaginitis model assessed as fungal burden at 10 uM administered intravaginally 24 hrs after fungal infection measured on day 2 after infection; format: functional, Vagina; procedure, shortened: as §2
Candida albicans [28] = assay: Antifungal activity against Candida albicans SA40 infected in Wistar rat estrogen-dependent fungal vaginitis model assessed as fungal burden at 10 uM administered intravaginally 1 hr after fungal infection measured on day 1 after infection; format: functional, Vagina; procedure, shortened: as §2
Candida albicans [29] = assay: Antifungal activity against Candida albicans SA40 infected in Wistar rat estrogen-dependent fungal vaginitis model assessed as fungal burden at 10 uM administered intravaginally 1 hr after fungal infection measured within 1 day of infection; format: functional, Vagina; procedure, shortened: as §1
[30] = biological target: Secreted aspartic protease 2 (Candida albicans) (UniProt P0CS83); assay: Inhibition of Candida albicans SAP2 at 0.2 uM by spectrophotometry relative to pepstatin A
Secreted aspartic protease 2 (Candida albicans), sequence (P0CS83 57-398 limits assumed): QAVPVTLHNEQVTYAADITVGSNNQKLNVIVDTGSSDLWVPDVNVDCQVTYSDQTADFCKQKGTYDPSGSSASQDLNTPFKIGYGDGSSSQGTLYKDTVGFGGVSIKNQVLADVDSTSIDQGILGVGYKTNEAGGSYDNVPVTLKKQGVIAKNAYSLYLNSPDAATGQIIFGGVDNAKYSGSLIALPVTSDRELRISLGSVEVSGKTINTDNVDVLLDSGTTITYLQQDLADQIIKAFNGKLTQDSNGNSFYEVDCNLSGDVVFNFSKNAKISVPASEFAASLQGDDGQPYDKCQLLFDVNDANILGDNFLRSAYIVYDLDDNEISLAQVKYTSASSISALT
Procedure, shortened: (§3)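 Sample was mixed with 1% (w/v) BSA substrate in 50 mM sodium citrate, pH 3.2, plus SAP2 protease (1 μg/mL stock solution) and incubated 30 min at 37 °C. The reaction was stopped with 10% TCA, kept 30 min on ice, and centrifuged; supernatant A280 was read. Percent inhibition was taken from ΔOD, with control proteinase minus proteinase plus pepstatin A set as 100%.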

[31] = biological target: Secreted aspartic protease 2 (Candida albicans) (UniProt P0CS83); assay: Inhibition of Candida albicans SAP2 at 0.02 uM by spectrophotometry relative to pepstatin A; procedure, shortened: as §3
[32] = biological target: Secreted aspartic protease 2 (Candida albicans) (UniProt P0CS83); assay: Inhibition of Candida albicans SAP2 at 20 uM by spectrophotometry relative to pepstatin A; procedure, shortened: as §3
[33] = biological target: Secreted aspartic protease 2 (Candida albicans) (UniProt P0CS83); assay: Inhibition of Candida albicans SAP2 at 2 uM by spectrophotometry relative to pepstatin A; procedure, shortened: as §3
[34] = biological target: Secreted aspartic protease 2 (Candida albicans) (UniProt P0CS83); assay: Inhibition of Candida albicans SAP2 at 10 uM by spectrophotometry relative to pepstatin A; procedure, shortened: as §3
Candida albicans [35] = assay: Antifungal activity against pharmacoresistant Candida albicans AIDS68 infected in Wistar rat estrogen-dependent fungal vaginitis model assessed as fungal burden at 10 ug administered intravaginally 1 hr after fungal infection measured within 1 day of infection; format: functional, Vagina; procedure, shortened: as §1
Candida albicans [36] = assay: Antifungal activity against pharmacoresistant Candida albicans AIDS68 infected in Wistar rat estrogen-dependent fungal vaginitis model assessed as fungal burden at 10 ug administered intravaginally 48 hrs after fungal infection measured on day 28 after infection; format: functional, Vagina; procedure, shortened: as §1

| Structure (SMILES) | Activity (Candida albicans [1]) [×10³ CFU/ml] | Activity (Candida albicans [2]) [×10³ CFU/ml] | Activity (Candida albicans [3]) [×10³ CFU/ml] | Activity (Candida albicans [4]) [×10³ CFU/ml] | Activity (Candida albicans [5]) [×10³ CFU/ml] | Activity (Candida albicans [6]) [×10³ CFU/ml] | Activity (Candida albicans [7]) [×10³ CFU/ml] | Activity (Candida albicans [8]) [×10³ CFU/ml] | Activity (Candida albicans [9]) [×10³ CFU/ml] | Activity (Candida albicans [10]) [×10³ CFU/ml] | Activity (Candida albicans [11]) [×10³ CFU/ml] | Activity (Candida albicans [12]) [×10³ CFU/ml] | Activity (Candida albicans [13]) [×10³ CFU/ml] | Activity (Candida albicans [14]) [×10³ CFU/ml] | further results |
| --- | --- | --- | --- | --- | --- | --- | --- | --- | --- | --- | --- | --- | --- | --- | --- |
| CC(C)CC(=O)N[C@H](C(=O)N[C@H](C(=O)N[C@@H](CC(C)C)[C@@H](O)CC(=O)N[C@@H](C)C(=O)N[C@@H](CC(C)C)[C@@H](O)CC(=O)O)C(C)C)C(C)C [PEPSTATIN] | 30 | 37.2 | 52 | 58.4 | 0 | 5 | 9.4 | 28 | 32.4 | 51 | 56.8 | >100 | 19.8 | 3.8 |  |
| O=C([C@@H]1O[C@H]2CN(Cc3ccccc3)C(=O)[C@@H]1O2)N1CCCCC1 |  |  |  |  |  |  |  |  |  |  |  |  |  |  | Activity (Candida albicans [15]): 0 ×10³ CFU/ml; Activity (Candida albicans [16]): 3.4 ×10³ CFU/ml; Activity (Candida albicans [17]): 12.8 ×10³ CFU/ml; Activity (Candida albicans [18]): 23.2 ×10³ CFU/ml; Activity (Candida albicans [19]): 40.6 ×10³ CFU/ml; Activity (Candida albicans [20]): 62.6 ×10³ CFU/ml; Activity (Candida albicans [21]): 71.8 ×10³ CFU/ml; Activity (Candida albicans [22]): 1.2 ×10³ CFU/ml; Activity (Candida albicans [23]): 8 ×10³ CFU/ml; Activity (Candida albicans [24]): 14.4 ×10³ CFU/ml; Activity (Candida albicans [25]): 30.6 ×10³ CFU/ml; Activity (Candida albicans [26]): 39.2 ×10³ CFU/ml; Activity (Candida albicans [27]): 57.6 ×10³ CFU/ml; Activity (Candida albicans [28]): 70 ×10³ CFU/ml; Activity (Candida albicans [29]): >100 ×10³ CFU/ml; inhibition [30]: 19%; inhibition [31]: 0%; inhibition [32]: 74%; inhibition [33]: 50%; inhibition [34]: 67% |
| OC(Cn1cncn1)(Cn1cncn1)c1ccc(F)cc1F [FLUCONAZOLE] | 44 | 61 | 93 | 100 | 0 | 1.25 | 5 | 11.7 | 25.7 | 49.7 | 53.5 | 100 | 18.7 | 11.7 | Activity (Candida albicans [35]): >100 ×10³ CFU/ml; Activity (Candida albicans [36]): 0 ×10³ CFU/ml |
